Assay results published in ChEMBL document CHEMBL3414425, “Synthesis and biological evaluation of new imidazo[2,1-b][1,3,4]thiadiazole-benzimidazole derivatives” (Eur J Med Chem, 2015).
Converted amounts (≈) assume the structure as drawn. The source made the active and inactive calls. The calls are words filed in the database; no cut-off is given here.

Legend:
[1] = system: Mycobacterium tuberculosis; test: Antitubercular activity against Mycobacterium tuberculosis H37Rv ATCC 27294/XDR-TB incubated for 28 days by agar dilution method; format: functional; conditions: 672 h
In short: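 Agar dilution: two-fold dilutions in Middlebrook 7H11 agar with OADC. Inoculum from fresh 7H11/OADC slants adjusted to 1 mg/mL wet weight in 0.05% Tween 80 saline, diluted 10^-2 (~10⁷ cfu/mL); 5 µL spotted per tube. Incubated 37 °C; MIC, lowest concentration fully inhibiting growth, read after 28 days, in triplicate.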

Escherichia coli [2] = test: Antibacterial activity against Escherichia coli at 1 mg/ml incubated for 18 hrs by well plate technique; format: functional; conditions: for zone of inhibition at 1000 µg/mL: read-out: DIZ
In short: (§1)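 Bacteria kept on nutrient agar at 37 °C, grown statically in nutrient broth (start ~10-100 cfu/mL) at 37 °C for 18-24 h. Suspensions diluted in saline and spread on nutrient agar, then wells cut with a cork borer. Compound in DMSO at 1 or 0.5 mg/mL added to wells, 37 °C, 18 h. Inhibition zone diameter measured minus DMSO value; triplicate; streptomycin standard.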

Escherichia coli [3] = test: Antibacterial activity against Escherichia coli at 0.5 mg/ml incubated for 18 hrs by well plate technique; format: functional; conditions: for zone of inhibition at 500 µg/mL: read-out: DIZ; in short: as §1
Staphylococcus aureus [4] = test: Antibacterial activity against Staphylococcus aureus at 1 mg/ml incubated for 18 hrs by well plate technique; format: functional; conditions: for zone of inhibition at 1000 µg/mL: read-out: DIZ; in short: as §1
Staphylococcus aureus [5] = test: Antibacterial activity against Staphylococcus aureus at 0.5 mg/ml incubated for 18 hrs by well plate technique; format: functional; conditions: for zone of inhibition at 500 µg/mL: read-out: DIZ; in short: as §1
Pseudomonas aeruginosa [6] = test: Antibacterial activity against Pseudomonas aeruginosa at 1 mg/ml incubated for 18 hrs by well plate technique; format: functional; conditions: for zone of inhibition at 1000 µg/mL: read-out: DIZ; in short: as §1
Pseudomonas aeruginosa [7] = test: Antibacterial activity against Pseudomonas aeruginosa at 0.5 mg/ml incubated for 18 hrs by well plate technique; format: functional; conditions: for zone of inhibition at 500 µg/mL: read-out: DIZ; in short: as §1
Salmonella typhi [8] = test: Antibacterial activity against Salmonella typhi at 1 mg/ml incubated for 18 hrs by well plate technique; format: functional, Salmonella enterica subsp. enterica serovar Typhi; conditions: for zone of inhibition at 1000 µg/mL: Salmonella enterica, read-out: DIZ
In short: (§2)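 Well diffusion on nutrient agar; strains kept on nutrient agar at 37 °C, grown statically in nutrient broth 18-24 h at 37 °C, diluted in saline, 0.1 ml spread per plate. Compounds in DMSO at 1 and 0.5 mg/mL added to cork-bored wells; 18 h at 37 °C. Inhibition zone diameter measured, DMSO value subtracted; triplicate; streptomycin reference.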

Salmonella typhi [9] = test: Antibacterial activity against Salmonella typhi at 0.5 mg/ml incubated for 18 hrs by well plate technique; format: functional, Salmonella enterica subsp. enterica serovar Typhi; conditions: for zone of inhibition at 500 µg/mL: Salmonella enterica, read-out: DIZ; in short: as §2
Aspergillus flavus [10] = test: Antifungal activity against Aspergillus flavus at 1 mg/ml incubated for 3 days; format: functional; conditions: for zone of inhibition at 1000 µg/mL: 72 h, read-out: IZ
In short: (§3)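 Well plate method on potato dextrose agar. Fungal stock suspended in distilled water with Tween 80 and swabbed over plates. Samples in DMSO at 1 and 0.5 mg/mL added to wells, incubated 25 °C for 3 days, then scored for inhibition zones; fluconazole standard.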

Aspergillus flavus [11] = test: Antifungal activity against Aspergillus flavus at 0.5 mg/ml incubated for 3 days; format: functional; conditions: for zone of inhibition at 500 µg/mL: 72 h, read-out: IZ; in short: as §3
[12] = system: Chrysosporium keratinophilum; test: Antifungal activity against Chrysosporium keratinophilum at 1 mg/ml incubated for 3 days; format: functional; conditions: for zone of inhibition at 1000 µg/mL: 72 h, read-out: IZ; in short: as §3
[13] = system: Chrysosporium keratinophilum; test: Antifungal activity against Chrysosporium keratinophilum at 0.5 mg/ml incubated for 3 days; format: functional; conditions: for zone of inhibition at 500 µg/mL: 72 h, read-out: IZ; in short: as §3
Candida albicans [14] = test: Antifungal activity against Candida albicans at 1 mg/ml incubated for 3 days; format: functional; conditions: for zone of inhibition at 1000 µg/mL: 72 h, read-out: IZ; in short: as §3
Candida albicans [15] = test: Antifungal activity against Candida albicans at 0.5 mg/ml incubated for 3 days; format: functional; conditions: for zone of inhibition at 500 µg/mL: 72 h, read-out: IZ; in short: as §3
[16] = Antioxidant activity assessed as DPPH radical scavenging activity incubated for 10 mins by UV-visible spectrometry; format: physicochemical
In short: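 DPPH free-radical scavenging; absorbance read at 517 nm against a methanol blank. % scavenging = (A control − A sample)/A control × 100.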

[17] = Cytotoxicity against African green monkey Vero cells assessed as growth inhibition at 62.5 ug/ml after 72 hrs by MTT assay; format: cell-based; conditions: chlorocebus sabaeus, read-out: GI
In short: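 Vero cells grown in MEM + 10% FBS at 37 °C, 5% CO2. Seeded ~10,000 cells/well, 24 h to a partial monolayer. Compounds in DMSO diluted in MEM + 2% FBS (1 mg/ml stock, two-fold dilutions) for 72 h. MTT 3 h, formazan dissolved in propanol, A540. % inhibition = 100 − (mean OD test/mean OD control × 100).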

[18] = Salmonella enterica subsp. enterica serovar Typhi

SMILES: Cc1ccc(-c2nc3sc(-c4ccc(Cl)cc4)nn3c2-c2nc3ccccc3[nH]2)cc1
- MIC [1]: 3.12 µg/mL (≈ 7.07 µM)
- zone of inhibition at 1000 µg/mL (Escherichia coli [2]): 5 mm
- zone of inhibition at 500 µg/mL (Escherichia coli [3]): 3 mm
- zone of inhibition at 1000 µg/mL (Staphylococcus aureus [4]): 4 mm
- zone of inhibition at 500 µg/mL (Staphylococcus aureus [5]): 1 mm
- zone of inhibition at 1000 µg/mL (Pseudomonas aeruginosa [6]): 4 mm
- zone of inhibition at 500 µg/mL (Pseudomonas aeruginosa [7]): 1 mm
- zone of inhibition at 1000 µg/mL (Salmonella typhi [8]): 5 mm
- zone of inhibition at 500 µg/mL (Salmonella typhi [9]): 3 mm
- zone of inhibition at 1000 µg/mL (Aspergillus flavus [10]): 5 mm
- zone of inhibition at 500 µg/mL (Aspergillus flavus [11]): 3 mm
- zone of inhibition at 1000 µg/mL [12]: 5 mm
- zone of inhibition at 500 µg/mL [13]: 2 mm
- zone of inhibition at 1000 µg/mL (Candida albicans [14]): 4 mm
- zone of inhibition at 500 µg/mL (Candida albicans [15]): 2 mm
- inhibition (INH) [16]: 45.7%
- inhibition at 72 h, 62.5 ug/ml [17]: 12.2%

SMILES: Cc1ccc(-c2nn3c(-c4nc5ccccc5[nH]4)c(-c4ccc(Cl)cc4)nc3s2)cc1
- MIC [1]: 3.12 µg/mL (≈ 7.07 µM)
- zone of inhibition at 1000 µg/mL (Escherichia coli [2]): 4 mm
- zone of inhibition at 500 µg/mL (Escherichia coli [3]): 2 mm
- zone of inhibition at 1000 µg/mL (Staphylococcus aureus [4]): 3 mm
- zone of inhibition at 500 µg/mL (Staphylococcus aureus [5]): 2 mm
- zone of inhibition at 1000 µg/mL (Pseudomonas aeruginosa [6]): 6 mm
- zone of inhibition at 500 µg/mL (Pseudomonas aeruginosa [7]): 3 mm
- zone of inhibition at 1000 µg/mL (Salmonella typhi [8]): 4 mm
- zone of inhibition at 500 µg/mL (Salmonella typhi [9]): 2 mm
- inhibition zone (IZ) (Aspergillus flavus [10]): inactive
- inhibition zone (IZ) (Aspergillus flavus [11]): inactive
- inhibition zone (IZ) [12]: inactive
- inhibition zone (IZ) [13]: inactive
- inhibition zone (IZ) (Candida albicans [14]): inactive
- inhibition zone (IZ) (Candida albicans [15]): inactive
- inhibition (INH) [16]: 18.8%
- inhibition at 72 h, 62.5 ug/ml [17]: 13.3%

SMILES: Fc1ccc(-c2nc3sc(-c4ccc(Cl)cc4)nn3c2-c2nc3ccccc3[nH]2)cc1
- MIC [1]: 3.12 µg/mL (≈ 7.01 µM)
- zone of inhibition at 1000 µg/mL (Escherichia coli [2]): 5 mm
- zone of inhibition at 500 µg/mL (Escherichia coli [3]): 3 mm
- zone of inhibition at 1000 µg/mL (Staphylococcus aureus [4]): 7 mm
- zone of inhibition at 500 µg/mL (Staphylococcus aureus [5]): 3 mm
- zone of inhibition at 1000 µg/mL (Pseudomonas aeruginosa [6]): 8 mm
- zone of inhibition at 500 µg/mL (Pseudomonas aeruginosa [7]): 5 mm
- zone of inhibition at 1000 µg/mL (Salmonella typhi [8]): 3 mm
- zone of inhibition at 500 µg/mL (Salmonella typhi [9]): 1 mm
- zone of inhibition at 1000 µg/mL (Aspergillus flavus [10]): 4 mm
- zone of inhibition at 500 µg/mL (Aspergillus flavus [11]): 2 mm
- zone of inhibition at 1000 µg/mL [12]: 4 mm
- zone of inhibition at 500 µg/mL [13]: 3 mm
- zone of inhibition at 1000 µg/mL (Candida albicans [14]): 3 mm
- zone of inhibition at 500 µg/mL (Candida albicans [15]): 1 mm
- inhibition (INH) [16]: 21.7%
- inhibition at 72 h, 62.5 ug/ml [17]: 10.7%

SMILES: COc1ccc(-c2nc3sc(C)nn3c2-c2nc3ccccc3[nH]2)cc1
- MIC [1]: 6.25 µg/mL (≈ 17.3 µM)
- diameter of the inhibition zone (DIZ) (Escherichia coli [2]): inactive
- diameter of the inhibition zone (DIZ) (Escherichia coli [3]): inactive
- diameter of the inhibition zone (DIZ) (Staphylococcus aureus [4]): inactive
- diameter of the inhibition zone (DIZ) (Staphylococcus aureus [5]): inactive
- diameter of the inhibition zone (DIZ) (Pseudomonas aeruginosa [6]): inactive
- diameter of the inhibition zone (DIZ) (Pseudomonas aeruginosa [7]): inactive
- diameter of the inhibition zone (DIZ) (Salmonella typhi [8]; [18]): inactive
- diameter of the inhibition zone (DIZ) (Salmonella typhi [9]; [18]): inactive
- inhibition zone (IZ) (Aspergillus flavus [10]): inactive
- inhibition zone (IZ) (Aspergillus flavus [11]): inactive
- inhibition zone (IZ) [12]: inactive
- inhibition zone (IZ) [13]: inactive
- inhibition zone (IZ) (Candida albicans [14]): inactive
- inhibition zone (IZ) (Candida albicans [15]): inactive
- inhibition (INH) [16]: 21.4%
- inhibition at 72 h, 62.5 ug/ml [17]: 7.1%
